The record followed here is ChEMBL document CHEMBL4196173, “Stabilized β-Hairpin Peptide Inhibits Insulin Degrading Enzyme” (J Med Chem, 2018).

Each structure is given as a SMILES string. Calls of active or inactive are those of the source. The rule behind the calls is not given here.

Series [1] concerns the target Insulin-degrading enzyme (Homo sapiens, UniProt P14735, E111Q). Description: Binding affinity to IDE E111Q mutant (unknown origin) using N-terminal FITC-labeled compound after 2 hrs in absence of light at 298 K by fluorescence polarization assay. In a few lines:
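IDE-E111Q was titrated against 20 nM FITC-labelled peptide in 20 mM Tris-HCl pH 8.0, 50 mM NaCl, 1 mM TCEP and incubated 2 h at 277 K in the dark. Polarization was read at 298 K (ex 480, em 535 nm) and plotted against IDE concentration. Three independent experiments, each in duplicate.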
A general note: In fluorescence polarisation assays a small probe gives low polarisation when free and higher when bound to something large.

Series [2] in a line: Selectivity ratio of IC50 for ECE-1 (unknown origin) to IC50 for mouse His-tagged IDE (42 to 1019 residues).
The nature of series [3]: Selectivity ratio of IC50 for ACE (unknown origin) to IC50 for mouse His-tagged IDE (42 to 1019 residues).
Series [4] can be described thus: Selectivity ratio of IC50 for NEP (unknown origin) to IC50 for mouse His-tagged IDE (42 to 1019 residues).
The nature of series [5]: Drug uptake in human HeLa cells at 5 uM using FITC-labeled compound after 2 hrs at 310 K by trypan blue-fluorescence based FACS analysis. The format is ADME, cell-based. A digest of the protocol: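 HeLa cells were grown overnight in DMEM with 10% FBS, then given 5 μM FITC-labelled peptide in FBS-free medium for 2 h at 310 K. Cells were washed with PBS and 0.4% trypan blue, trypsinized and washed. Mean fluorescence was measured by flow cytometry with gated cell counts. Three independent experiments.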
(In general: A flow cytometer gives signals particle by particle.)

The nature of series [6]: Drug uptake in human HeLa cells at 5 uM using FITC-labeled compound after 2 hrs at 310 K by LC-MS analysis. The format is ADME, cell-based. A digest of the protocol:
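HeLa cells were exposed to FITC-labelled peptide for 2 h, washed with PBS and 0.4% trypan blue, then trypsinized, washed and lysed. The lysates were examined by LC–MS.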

A short description of series [7]: Metabolic stability in 25% mouse serum assessed as compound remaining at 250 uM up to 24 hrs by LC-MS analysis. The format is ADME, cell-free. In a few lines:
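Peptide at a final 250 μM in 25% mouse serum was incubated at 310 K for 0–24 h. Samples were quenched in 12% TCA in H2O/CH3CN (1:1) and chilled at 277 K for 15 min. After centrifugation, the intact peptide in the supernatant was quantified by LC–MS. Three independent experiments.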

Series [8] concerns Mus musculus. The experiment in a line: Toxicity in lean C57BL/6J mouse assessed as body weight change at 80 mg/kg, ip after 3 days. In kind it is organism-based. The note with it: in vivo, 72 h. In a few lines:
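Male lean C57BL/6J mice (13–15 weeks) received 80 mg kg−1 i.p. or PBS vehicle (n = 6 each). Behaviour and body weight were monitored.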

Series [9] relates to Mus musculus. Description: Induction of glucagon levels in lean C57BL/6J mouse at 80 mg/kg, ip after 30 to 120 mins post injection by ELISA. In kind it is functional, organism-based. In a few lines: (§1)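 Male lean C57BL/6J mice received 80 mg kg−1 i.p. (n = 5) or PBS. At 30 or 120 min, heparinized blood was taken from tail or eye socket and spun to plasma. Insulin (5 μL plasma), C-peptide, glucagon, beta-endorphin and TNF alpha (10 μL each) were measured by ultrasensitive ELISA. Mean ± SEM, two-tailed t test.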

Series [10] relates to Mus musculus. The experiment in a line: Effect on basal TNFalpha levels in lean C57BL/6J mouse at 80 mg/kg, ip after 30 to 120 mins post injection by ELISA. The format is ADME, organism-based. The note with it: in vivo. A digest of the protocol: as §1
A general note: In an ELISA, binding on a coated surface is turned into a signal by an enzyme label.

The subject of series [11] is Mus musculus. The experiment in a line: Effect on basal beta-endrophins levels in lean C57BL/6J mouse at 80 mg/kg, ip after 30 to 120 mins post injection by ELISA. The settings on record: in vivo. In kind it is ADME, organism-based. A digest of the protocol:
as §1

Series [12] concerns Mus musculus. The experiment in a line: Effect on amyloid beta (1-40) levels in lean C57BL/6J mouse brain at 80 mg/kg, ip administered per another day measured after 4 hrs to 11 days post injection by ELISA. The settings on record: in vivo. The format is ADME, organism-based. A digest of the protocol: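 Male lean C57BL/6J mice received 80 mg kg−1 i.p. every other day (n = 5) or PBS vehicle. Brains (~350 mg) were Dounce-homogenized in PBS with 1 mM PMSF and spun at 13,000 rpm for 30 min at 277 K. Supernatant Aβ(1–40) was measured by ELISA at 4 h, 24 h, 7 days and 11 days. Mean ± SEM, two-tailed t test.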

Series [13] in a line: Tmax in lean C57BL/6J mouse at 100 mg/kg, ip by LC-MS analysis. The format is ADME, organism-based. The settings on record: in vivo. In a few lines:
(§2)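 Male lean C57BL/6J mice, 13–15 weeks old, given one i.p. dose of 100 mg kg−1 (n = 5). Tail or eye-socket blood was taken from 20 min to 43 h and spun to plasma. 30 μL plasma was mixed with 100 μL 10% TCA in H2O/CH3CN (1:1) and chilled at 277 K for 15 min. After centrifugation the peptide left in the supernatant was quantified by LC–MS. Two independent experiments.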

Series [14] can be described thus: Cmax in lean C57BL/6J mouse at 100 mg/kg, ip by LC-MS analysis. The settings on record: in vivo. In kind it is ADME, organism-based. More on the design: dose 100 mg/kg, route intraperitoneal. A digest of the protocol: as §2
The test system of series [15] is Mus musculus. Description: AUC (0 to 43 hrs) in lean C57BL/6J mouse at 100 mg/kg, ip by LC-MS analysis. In kind it is ADME, organism-based. More on the design: time < 43 hr, dose 100 mg/kg, route intraperitoneal. The settings on record: in vivo. A digest of the protocol: as §2
Series [16] in a line: Absolute bioavailability in lean C57BL/6J mouse at 100 mg/kg, ip by LC-MS analysis. The format is ADME, organism-based. The note with it: in vivo. A digest of the protocol:
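Mice received the peptide by orbital i.v. injection (taken as 100%) or by i.p. injection. Plasma was sampled from 20 min to 43 h, TCA-precipitated and analysed by LC–MS. Fabc% = (AUCip × Div)/(AUCiv × Dip) × 100%. Two independent experiments.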

Series [17] in a line: Drug uptake in brain parenchyma of lean C57BL/6J mouse at 80 mg/kg, iv using FITC-labeled compound by two-photon microscopic analysis. The settings on record: in vivo.

Sequence of Insulin-degrading enzyme (P14735 whole entry E111Q): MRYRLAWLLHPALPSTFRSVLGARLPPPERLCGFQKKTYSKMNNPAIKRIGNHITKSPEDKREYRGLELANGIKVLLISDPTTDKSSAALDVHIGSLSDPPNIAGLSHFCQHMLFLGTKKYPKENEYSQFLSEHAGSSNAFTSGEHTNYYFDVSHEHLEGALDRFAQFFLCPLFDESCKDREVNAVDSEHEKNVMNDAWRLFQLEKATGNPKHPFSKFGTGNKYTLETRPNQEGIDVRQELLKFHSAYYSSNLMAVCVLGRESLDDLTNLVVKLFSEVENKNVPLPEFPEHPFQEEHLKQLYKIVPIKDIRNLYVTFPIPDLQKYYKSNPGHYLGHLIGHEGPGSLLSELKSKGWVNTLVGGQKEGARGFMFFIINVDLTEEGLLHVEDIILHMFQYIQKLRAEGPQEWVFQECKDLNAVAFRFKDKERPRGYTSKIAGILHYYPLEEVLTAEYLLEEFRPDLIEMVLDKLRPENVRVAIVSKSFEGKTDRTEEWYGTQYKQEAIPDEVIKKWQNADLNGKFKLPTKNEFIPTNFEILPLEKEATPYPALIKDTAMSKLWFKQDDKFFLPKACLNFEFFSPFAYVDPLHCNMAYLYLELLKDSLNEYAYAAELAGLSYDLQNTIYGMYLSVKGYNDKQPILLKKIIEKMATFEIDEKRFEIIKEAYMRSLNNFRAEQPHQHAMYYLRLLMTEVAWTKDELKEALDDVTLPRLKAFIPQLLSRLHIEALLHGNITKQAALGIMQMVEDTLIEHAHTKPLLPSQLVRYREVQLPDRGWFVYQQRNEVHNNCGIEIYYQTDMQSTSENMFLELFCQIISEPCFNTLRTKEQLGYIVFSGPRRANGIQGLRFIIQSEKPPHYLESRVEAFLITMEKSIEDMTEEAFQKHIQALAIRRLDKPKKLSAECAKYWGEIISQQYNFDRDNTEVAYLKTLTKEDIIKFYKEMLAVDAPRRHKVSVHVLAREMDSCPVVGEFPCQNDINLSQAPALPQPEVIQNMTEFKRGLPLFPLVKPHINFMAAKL

As to `CC(=O)N[C@@H](CCC(=O)O)C(=O)N[C@@H](Cc1c[nH]c2ccccc12)C(=O)N[C@@H](CCCNC(=N)N)C(=O)N[C@@H](Cc1ccccc1)C(=O)N[C@H]1CC(=O)NC[C@@H](C(=O)N[C@@H](CC(C)C)C(=O)N[C@@H](Cc2ccc(O)cc2)C(=O)N[C@@H](CC(C)C)C(=O)N[C@H](C(=O)N[C@@H](CS)C(=O)NCC(N)=O)C(C)C)NC(=O)[C@H](CCC(=O)O)NC(=O)[C@@H]2CCCN2C(=O)[C@H]2CCCN2C(=O)CNC1=O`, binding in [1] was put at a Kd of 0.022 µM. Further, the Ratio IC50 in [2], in series [3] and in series [4] was more than 1000 in each case. In addition, the Drug uptake result is reported as “Active” in [5], “Active” in [6] and “Not Active” in series [17]. For the same compound, the Stability result in series [7] is listed as “Unstable”. The Activity entry in series [8], in series [10], in series [11] and in series [12] was “Non-Toxic” throughout. Further, in [9], the outcome was Active. Further, the time of peak concentration (Tmax) (as a rule, the time from dosing to the highest level) in [13] is 1.4 h. The peak level in series [14] (Cmax) was 619 µg/mL. In series [15], the AUC (in general, concentration integrated over time) was 7600 µg·h/mL. Further, the bioavailability (as a rule, the share of a dose that reaches the circulation, judged against a reference dose that is usually intravenous) in [16] is 83.5%.
